Structures are written as SMILES. Activity calls are given as the source filed them.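 Rule for the calls: active = growth inhibition above 25% in both replicates, a cutoff set 3 SD above the mean; inconclusive = above 25% in only one replicate; inactive = the rest.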

This experiment is described as follows: OD615 S. cerevisiae growth inhibition, permissive medium, pilot counter-assay, permissive growth control for S. cerevisiae lifespan shortening project (AID 705). Particulars: OD615, 24 h, at 10 µM, stronger effect = higher value. The gist of the method:
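Test system: Saccharomyces cerevisiae strain carrying genetically modified DeaD replicative-lifespan system; buffer or medium: SC raffinose/galactose permissive medium; dosing: one dose 10 µM, DMSO 0.25% final; times: 24 h exposure, 30 °C; measured by: OD at 615 nm; read-out basis: growth inhibition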
In the case of `Cc1ccc(C(=O)NCCNC(=O)CN2CCCC2)cc1`, the growth inhibition is -7.48% (inactive).
For `Cc1csc(NC(=O)NC2(C(F)(F)F)Oc3ccccc3O2)n1`, the growth inhibition is -6.66% (inactive).
With `CCOC(=O)N1CCN(C(=O)c2oc3ccc(S(=O)(=O)N4CCOCC4)cc3c2C)CC1`, the growth inhibition is -6.53% (inactive).
To `COc1cc(/C=N/n2cnnc2)ccc1OC(=O)c1cccnc1` belongs -8.46% (inactive); to `CN(CCNC(=O)c1cc2c(=O)n(C)c3ccccc3c2n1C)Cc1ccccc1`, -12% (inactive).
Next, `Cc1ccc(N=Cc2c(O)n(C)c(=O)n(C)c2=O)nc1`: 5.8% (inactive).
In the case of `Cc1cc(NS(=O)(=O)c2ccccc2)cc(Cl)c1O`, the growth inhibition was -22.9% (inactive).
Next, `CCS(=O)(=O)C(=C(Nc1ccc(OC)cc1)Nc1ccc(OC)cc1)S(=O)(=O)CC`: -3.28% (inactive); `O=C(CN1C(=O)c2ccccc2S1(=O)=O)N1CCN(c2ccccc2F)CC1`: 0.11% (inactive); `C/C(CC(O)c1ccc2ccccc2n1)=N/O` (stereo not given): 1.34% (inactive).
Turning to `O=C(CCn1nnc2ccccc21)N1CCC(O)(c2cccc(F)c2)CC1`, the growth inhibition is -3.14% (inactive).
Next, `COc1ccc(S(=O)(=O)N2CCCCC2C(=O)O)cc1OC` (stereo not given): -7% (inactive).
Next, `COC(=O)c1c(NC(=O)Cc2cccs2)sc(C)c1C`: 2.9% (inactive).
To `CC(C)CC(NC(=O)C1CCCCC1)C(=O)NCc1ccccn1` (stereo not given) belongs 1.21% (inactive); to `COc1cccc(OCCOc2cccc(/C=N/n3cnnc3)c2)c1`, 6.03% (inactive); to `O=C(NCc1cccc(F)c1)c1noc2c1CCCC2`, -12.1% (inactive).
For the compound `COc1ccc(C)cc1NC(=O)CN(c1ccccc1)S(C)(=O)=O`, the growth inhibition is -7.61% (inactive).
Regarding `Cc1ccc(C(C)NC(=O)c2ccco2)cc1C` (stereo not given), the growth inhibition was -7.97% (inactive).
To `Cc1cccc(-n2c(=O)[nH]c3c(C(N)=O)nc(-c4ccccc4Cl)nc32)c1` belongs -7.62% (inactive); to `COc1cc(C(C)=O)ccc1OC(=O)C(C)N1C(=O)c2ccccc2C1=O` (stereo not given), -17.5% (inactive).
To `CCOC(=O)C(C(=O)Nc1cccc(C)n1)C1CCCCC1` (stereo not given) belongs -6.76% (inactive).
Next, `O=C(Oc1c(Cl)cc(Cl)c2cccnc12)N1CCCCC1`: -11.5% (inactive); `O=C1N=C(c2ccccc2)C(c2ccccc2)N1` (stereo not given): -9.57% (inactive).
As for `Cc1cccc(N(C)C(=O)CCS(=O)(=O)c2cccc3nonc23)c1`, the growth inhibition was -5.82% (inactive).
Next, `O=C(Cc1ccc(Cl)cc1)Nc1ccccc1CO`: 0.105% (inactive); `CCCC(=O)Nc1cccc(C(=O)Nc2nccs2)c1`: -9.54% (inactive).
Next, `CC(=O)c1c(C(C)=O)c(C)n(-c2nc(-c3ccccc3)c(C)s2)c1C`: 0.235% (inactive); `COc1ccc(CCNS(=O)(=O)c2ccc3c(c2)OCCO3)cc1OC`: -9.32% (inactive).
Next, `O=C(Nc1cccnc1)c1ccc(CN2CCc3ccccc3C2)cc1`: -3.88% (inactive); `O=c1c2cnn(-c3ccccc3)c2nc(-c2ccco2)n1-c1ccccc1`: -4.83% (inactive).
For the compound `COc1ccc(OC)c(N(CC(=O)Nc2ccc3c(c2)OCO3)S(=O)(=O)c2ccccc2)c1`, the growth inhibition was -11.4% (inactive).
Next, `Cn1cnnc1SCC(=O)c1ccco1`: -5.92% (inactive); `CCOC(=O)N1CCN(C(=O)CS(=O)(=O)c2cn(Cc3ccccc3C)c3ccccc23)CC1`: -9.04% (inactive).
Next, `O=C(C1CC1)N1CCc2cc(Br)cc(S(=O)(=O)NCCN3CCOCC3)c21`: -5.94% (inactive).
To `c1ccc(-n2nnnc2-n2ccnc2)cc1` belongs 3.38% (inactive); to `Cc1oc(-c2cccc(Cl)c2)nc1CN1CCC(C(=O)N2CCN(c3ccccn3)CC2)CC1`, -5.81% (inactive).
For the compound `O=C1CC(c2ccccc2)c2cc(O)ccc2O1` (stereo not given), the growth inhibition is -23.7% (inactive).
To `CCC(C)C1C(C#N)=C(N)Oc2n[nH]c(C)c21` (stereo not given) belongs -0.17% (inactive); to `NC(=O)CNC1CC(=O)N(CCc2ccccc2)C1=O` (stereo not given), 2.06% (inactive).
Next, `Cc1csc(SCC(=O)c2ccc(S(=O)(=O)N3CCOCC3)cc2)n1`: 0.36% (inactive).

(Values after PubChem BioAssay.)
